From ChEMBL document CHEMBL3751842, “Novel triazolothiadiazines act as potent anticancer agents in liver cancer cells through Akt and ASK-1 proteins” (Bioorg Med Chem, 2016)
The source made the active and inactive calls. No cut-off for these calls is given here.

Tests used:
[1] = Cytotoxicity against human HuH7 cells assessed as growth inhibition after 72 hrs by sulforhodamine B assay; assay type: functional, cell-based, Huh-7
Summary of the method: (§1)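 Cells were grown at 37°C, 5% CO2 in DMEM with 10% FBS. They were seeded at 1000–3000 cells/well, grown 24 h, then exposed to compound at 2.5–40 µM for 72 h. Cells were fixed in 10% TCA for 1 h at 4°C, stained with 0.4% SRB in 1% acetic acid for 10 min, and the dye solubilized in 10 mM Tris. Absorbance was read at 515 nm; runs were in triplicate; IC50 was calculated, with fits of R2 0.8–1 accepted.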

MCF7 = assay: Cytotoxicity against human MCF7 cells assessed as growth inhibition after 72 hrs by sulforhodamine B assay; assay type: functional, cell-based; summary of the method: as §1
[2] = Cytotoxicity against human HCT116 cells assessed as growth inhibition after 72 hrs by sulforhodamine B assay; assay type: functional, cell-based, HCT-116; summary of the method: as §1
[3] = Cytotoxicity against human Mahlavu cells assessed as growth inhibition after 72 hrs by sulforhodamine B assay; assay type: functional, cell-based; summary of the method: as §1
[4] = Cytotoxicity against human FOCUS cells assessed as growth inhibition after 72 hrs by sulforhodamine B assay; assay type: functional, cell-based; summary of the method: as §1
[5] = Cytotoxicity against human SNU475 cells assessed as growth inhibition after 72 hrs by sulforhodamine B assay; assay type: functional, cell-based, SNU-475; summary of the method: as §1
HepG2 = assay: Cytotoxicity against human HepG2 cells assessed as growth inhibition after 72 hrs by sulforhodamine B assay; assay type: functional, cell-based; summary of the method: as §1
[6] = Cytotoxicity against human Hep3B cells assessed as growth inhibition after 72 hrs by sulforhodamine B assay; assay type: functional, cell-based, Hep 3B2; summary of the method: as §1
Huh-7 [7] = assay: Induction of apoptosis in human HuH7 cells assessed as nuclear condensation at 10 uM after 48 hrs by Hoechst 33258 staining-based immunofluorescence microscopy; assay type: functional, cell-based
Summary of the method: (§2)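 Cells on coverslips were incubated overnight, then treated with 10 µM compound or DMSO for 48 h. They were washed in ice-cold PBS, fixed in cold methanol for 10 min, and stained with 1 µg/mL Hoechst 33258 for 5 min in the dark. Nuclei were examined by fluorescence microscopy with a 40x objective.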

Huh-7 [8] = assay: Induction of apoptosis in human HuH7 cells assessed as horseshoe nuclear structure at 10 uM after 48 hrs by Hoechst 33258 staining-based immunofluorescence microscopy; assay type: functional, cell-based; summary of the method: as §2
Huh-7 [9] = assay: Cytotoxicity against human HuH7 cells assessed as cell impedance at IC25 to IC100 measured every 30 mins for 72 hrs by RT-CES assay; assay type: functional, cell-based; settings: TDE = time-dependent effect
Summary of the method: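 Huh7 cells were seeded at 1000–5000 cells/well on electrode plates. […] Impedance was read as cell index every 10 min for the first 24 h, then every 30 min, over 72 h. Data were normalized to DMSO; inhibition (%) = [1 − (CI treated/CI DMSO)] × 100. Each experiment was run at least three times.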

[10] = Homo sapiens, Huh-7, 72 h, read-out: IC50
[11] = Homo sapiens, MCF7, 72 h, read-out: IC50
[12] = Homo sapiens, HCT-116, 72 h, read-out: IC50
[13] = Homo sapiens, Mahlavu, 72 h, read-out: IC50
[14] = Homo sapiens, FOCUS, 72 h, read-out: IC50
[15] = Homo sapiens, SNU-475, 72 h, read-out: IC50
[16] = Homo sapiens, HepG2, 72 h, read-out: IC50
[17] = Homo sapiens, Hep3B, 72 h, read-out: IC50

CC(c1ccc(-c2ccccc2)c(F)c1)c1nnc2n1N=C(c1ccccc1)CS2 (centres undefined)
IC50 [1, 10]: 6.7 µM
IC50 (MCF7; [11]): 7.4 µM
IC50 [2, 12]: 9.7 µM

COc1ccc2cc([C@H](C)C(=O)O)ccc2c1 [NAPROXEN]
IC50 ([1]; huh-7): Not Active
IC50 (MCF7; mcf7): Not Active
IC50 ([2]; hct-116): Not Active
IC50 ([3]; mahlavu): Not Active
IC50 ([4]; focus): Not Active
IC50 ([5]; snu-475): Not Active
IC50 (HepG2; hepg2): Not Active
IC50 ([6]; hep 3b2): Not Active

Cc1ccc(C2=Nn3c(nnc3C(C)c3ccc(-c4ccccc4)c(F)c3)SC2)cc1 (centres undefined)
IC50 [1, 10]: 7.2 µM
IC50 (MCF7; [11]): 5 µM
IC50 [2, 12]: 4.8 µM

CC(c1ccc(-c2ccccc2)c(F)c1)c1nnc2n1N=C(c1ccc(Br)cc1)CS2 (centres undefined)
Activity (Huh-7 [7]): inactive
Activity (Huh-7 [8]): inactive
Activity (Huh-7 [9]): tde
IC50 [1, 10]: 5 µM
IC50 (MCF7; [11]): 7.4 µM
IC50 [2, 12]: 7.1 µM
IC50 [3, 13]: 6.2 µM
IC50 [4, 14]: 8.5 µM
IC50 [5, 15]: 7 µM
IC50 (HepG2; [16]): 3.7 µM
IC50 [6, 17]: 1.5 µM

CC(C)Cc1ccc(C(C)c2nnc3n2N=C(c2ccc([N+](=O)[O-])cc2)CS3)cc1 (centres undefined)
IC50 ([1]; huh-7): Not Active
IC50 (MCF7; mcf7): Not Active
IC50 ([2]; hct-116): Not Active

CC(c1ccc(-c2ccccc2)c(F)c1)c1nnc2n1N=C(c1ccc(F)cc1)CS2 (centres undefined)
Activity (Huh-7 [7]): Active
Activity (Huh-7 [8]): Active
Activity (Huh-7 [9]): tde
IC50 [1, 10]: 4.9 µM
IC50 (MCF7; [11]): 8.1 µM
IC50 [2, 12]: 10.5 µM
IC50 [3, 13]: 7.4 µM
IC50 [4, 14]: 3.5 µM
IC50 [5, 15]: 6.6 µM
IC50 (HepG2; [16]): 5.1 µM
IC50 [6, 17]: 2.6 µM

CC(C(=O)O)c1ccc(-c2ccccc2)c(F)c1 (centres undefined) [FLURBIPROFEN]
IC50 ([1]; huh-7): Not Active
IC50 (MCF7; mcf7): Not Active
IC50 ([2]; hct-116): Not Active
IC50 ([3]; mahlavu): Not Active
IC50 ([4]; focus): Not Active
IC50 ([5]; snu-475): Not Active
IC50 (HepG2; hepg2): Not Active
IC50 ([6]; hep 3b2): Not Active

CC(C)Cc1ccc(C(C)c2nnc3n2N=C(c2ccc(C(F)(F)F)cc2)CS3)cc1 (centres undefined)
IC50 [1, 10]: 8.4 µM
IC50 (MCF7; [11]): 4.2 µM
IC50 [2, 12]: 6.5 µM

COc1ccc(C2=Nn3c(nnc3C(C)c3ccc4cc(OC)ccc4c3)SC2)cc1 (centres undefined)
IC50 [1, 10]: 8.5 µM
IC50 (MCF7; [11]): 6.6 µM
IC50 [2, 12]: 6.5 µM

CC(c1ccc(-c2ccccc2)c(F)c1)c1nnc2n1N=C(c1ccc(C(F)(F)F)cc1)CS2 (centres undefined)
IC50 [1, 10]: 9.4 µM
IC50 (MCF7; [11]): 4.3 µM
IC50 [2, 12]: 6.1 µM

COc1ccc2cc(C(C)c3nnc4n3N=C(c3ccc(C(F)(F)F)cc3)CS4)ccc2c1 (centres undefined)
IC50 [1, 10]: 14.8 µM
IC50 (MCF7; [11]): 6.9 µM
IC50 [2, 12]: 10.8 µM

CC(C)Cc1ccc(C(C)c2nnc3n2N=C(c2ccc(F)cc2)CS3)cc1 (centres undefined)
IC50 [1, 10]: 7.8 µM
IC50 (MCF7; [11]): 8.9 µM
IC50 [2, 12]: 12.4 µM

CC(c1ccc(-c2ccccc2)c(F)c1)c1nnc2n1N=C(c1ccc([N+](=O)[O-])cc1)CS2 (centres undefined)
Activity (Huh-7 [7]): inactive
Activity (Huh-7 [8]): inactive
Activity (Huh-7 [9]): tde
IC50 [1, 10]: 4.3 µM
IC50 (MCF7; [11]): 7.8 µM
IC50 [2, 12]: 7.1 µM
IC50 [3, 13]: 9.4 µM
IC50 [4, 14]: 3.5 µM
IC50 [5, 15]: 7.1 µM
IC50 (HepG2; [16]): 4.3 µM
IC50 [6, 17]: 2.9 µM

CC(c1ccc(-c2ccccc2)c(F)c1)c1n[nH]c(=S)n1N (centres undefined)
IC50 [1, 10]: 43.1 µM
IC50 (MCF7; mcf7): Not Active
IC50 ([2]; hct-116): Not Active
IC50 ([3]; mahlavu): Not Active
IC50 ([4]; focus): Not Active
IC50 ([5]; snu-475): Not Active
IC50 (HepG2; [16]): 21.4 µM
IC50 ([6]; hep 3b2): Not Active

CC(c1ccc(-c2ccccc2)c(F)c1)c1nnc2n1N=C(c1ccc(OC(F)(F)F)cc1)CS2 (centres undefined)
IC50 [1, 10]: 8.4 µM
IC50 (MCF7; [11]): 4.8 µM
IC50 [2, 12]: 5.4 µM

COc1ccc2cc(C(C)c3nnc4n3N=C(c3ccc(Br)cc3)CS4)ccc2c1 (centres undefined)
IC50 [1, 10]: 9.3 µM
IC50 (MCF7; [11]): 11.5 µM
IC50 [2, 12]: 11.7 µM

COc1ccc2cc(C(C)c3nnc4n3N=C(c3ccc(OC(F)(F)F)cc3)CS4)ccc2c1 (centres undefined)
IC50 [1, 10]: 16 µM
IC50 (MCF7; [11]): 8.8 µM
IC50 [2, 12]: 11.7 µM

COc1ccc2cc(C(C)c3nnc4n3N=C(c3ccc(F)cc3)CS4)ccc2c1 (centres undefined)
IC50 [1, 10]: 7 µM
IC50 (MCF7; [11]): 15.8 µM
IC50 [2, 12]: 13.1 µM

COc1ccc2cc(C(C)c3nnc4n3N=C(c3ccc(C)cc3)CS4)ccc2c1 (centres undefined)
IC50 [1, 10]: 8.2 µM
IC50 (MCF7; [11]): 11 µM
IC50 [2, 12]: 10.2 µM

COc1ccc2cc(C(C)c3nnc4n3N=C(c3ccc([N+](=O)[O-])cc3)CS4)ccc2c1 (centres undefined)
IC50 [1, 10]: 14.7 µM
IC50 (MCF7; [11]): 18.8 µM
IC50 [2, 12]: 15.1 µM

CC[C@@]1(O)C(=O)OCc2c1cc1n(c2=O)Cc2cc3ccccc3nc2-1 [CAMPTOTHECIN]
IC50 [1, 10]: ≤ 0.1 µM
IC50 (MCF7; [11]): ≤ 0.1 µM
IC50 [2, 12]: ≤ 0.1 µM
IC50 [3, 13]: < 1 µM
IC50 [4, 14]: < 1 µM
IC50 [5, 15]: < 1 µM
IC50 (HepG2; [16]): < 1 µM
IC50 [6, 17]: < 1 µM

COc1ccc2cc(C(C)c3nnc4n3N=C(c3ccc(Cl)cc3Cl)CS4)ccc2c1 (centres undefined)
IC50 [1, 10]: 10.7 µM
IC50 (MCF7; [11]): 14.6 µM
IC50 [2, 12]: 14 µM

COc1ccc2cc(C(C)c3nnc4n3N=C(c3ccccc3)CS4)ccc2c1 (centres undefined)
IC50 [1, 10]: 5.7 µM
IC50 (MCF7; [11]): 11.7 µM
IC50 [2, 12]: 8.9 µM

CC(C)Cc1ccc(C(C)c2n[nH]c(=S)n2N)cc1 (centres undefined)
IC50 [1, 10]: 23 µM
IC50 (MCF7; [11]): 16.1 µM
IC50 [2, 12]: 27.4 µM
IC50 [3, 13]: 16.2 µM
IC50 ([4]; focus): Not Active
IC50 [5, 15]: 11.7 µM
IC50 (HepG2; hepg2): Not Active
IC50 [6, 17]: 13.1 µM

CC(C)Cc1ccc(C(C)c2nnc3n2N=C(c2ccc(Cl)cc2Cl)CS3)cc1 (centres undefined)
IC50 [1, 10]: 7.5 µM
IC50 (MCF7; [11]): 11.8 µM
IC50 [2, 12]: 11.1 µM

CC(C)Cc1ccc(C(C)c2nnc3n2N=C(c2ccc(Cl)cc2)CS3)cc1 (centres undefined)
IC50 [1, 10]: 5.7 µM
IC50 (MCF7; [11]): 8.8 µM
IC50 [2, 12]: 6.7 µM

CC(C)Cc1ccc(C(C)c2nnc3n2N=C(c2ccccc2)CS3)cc1 (centres undefined)
IC50 [1, 10]: 6.1 µM
IC50 (MCF7; [11]): 9.7 µM
IC50 [2, 12]: 7.6 µM

COc1ccc2cc(C(C)c3n[nH]c(=S)n3N)ccc2c1 (centres undefined)
IC50 [1, 10]: 40.8 µM
IC50 (MCF7; [11]): 22.3 µM
IC50 [2, 12]: 20.2 µM
IC50 ([3]; mahlavu): Not Active
IC50 ([4]; focus): Not Active
IC50 [5, 15]: 15.9 µM
IC50 (HepG2; [16]): 40 µM
IC50 [6, 17]: 1.9 µM

CC(C)Cc1ccc(C(C)C(=O)O)cc1 (centres undefined) [IBUPROFEN]
IC50 [1, 10]: 37.2 µM
IC50 (MCF7; mcf7): Not Active
IC50 ([2]; hct-116): Not Active
IC50 ([3]; mahlavu): Not Active
IC50 ([4]; focus): Not Active
IC50 ([5]; snu-475): Not Active
IC50 (HepG2; hepg2): Not Active
IC50 ([6]; hep 3b2): Not Active

COc1ccc2cc(C(C)c3nnc4n3N=C(c3ccc(Cl)cc3)CS4)ccc2c1 (centres undefined)
IC50 [1, 10]: 5.6 µM
IC50 (MCF7; [11]): 10.1 µM
IC50 [2, 12]: 8.8 µM
